Reference: article PMC11094580 (EFSA Journal, 2024)
Converted amounts (≈) assume the structure as drawn. Like-named read-outs stand apart in the source and are kept apart here.

Legend:
[1] = Solubility of naringenin in various solvents; assay type: physicochemical; conditions: for Naringenin concentration (solubility): 25°C
[2] = Octanol/water partition coefficient; assay type: physicochemical
Stability as powder = assay type: physicochemical; conditions: room temperature (~ 22°C), long-term
Outline: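 The solid was held under accelerated conditions (45°C) and under normal storage at room temperature.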

Wistar rats [3] = assay: In vivo comet assay in liver and duodenum; set-up: species or system rat; conditions: 500, 1000, 2000 mg/kg bw per day, Wistar rats, M, gavage
[4] = cited from earlier work
[5] = ref Rebello et al. (2020), cited from earlier work
[6] = ref Gardana et al. (2007), cited from earlier work
[7] = ref Ma et al. (2006), cited from earlier work
Pig caecum = conditions: anaerobic incubation 0-24 h; ref Labib et al. (2004); cited from earlier work
human faecal slurries = conditions: 50 μmol incubated, ref Pereira‐Caro et al. (2015), cited from earlier work
[8] = system: Lactobacillus rhamnosus subsp. Rhamnosus NCTC 10302; conditions: 25 μg/mL, cultures of L. rhamnosus; ref Pereira‐Caro et al. (2016); cited from earlier work
[9] = system: Intestinal bacteria isolated from human faeces; conditions: 5 mg flavonoids in 50 mL broth, 2 days, anaerobic; ref Kim et al. (1998); cited from earlier work
Clostridium orbiscindens = conditions: ref Schoefer et al. (2003); cited from earlier work
simvastatin metabolism = conditions: rat and human hepatocytes and microsomes; ref Ubeaud et al. (1999); cited from earlier work
[10] = target: simvastatin metabolism in human liver microsomes; conditions: ref Ubeaud et al. (1999); cited from earlier work
[11] = system: felodipine metabolism in human liver microsomes; conditions: substrate felodipine; ref Fasinu et al. (2013), Ho et al. (2001); cited from earlier work
[12] = system: felodipine metabolism by pig intestinal tissue slices; conditions: ref Fasinu et al. (2010); cited from earlier work
[13] = system: Mice (strain not specified); conditions: Gavage, M, 3/group; ref Ortiz‐Andrade et al. (2008); cited from earlier work
Wistar rats [14] = conditions: Gavage, M, 3/group; ref Ortiz‐Andrade et al. (2008); cited from earlier work
Wistar rats [15] = conditions: 50 mg/kg bw per day, 4 weeks; ref Motawi et al. (2014); cited from earlier work
[16] = system: human peripheral blood lymphocytes; assay: In vitro micronucleus assay with FISH analysis

With `O=C1CC(c2ccc(O)cc2)Oc2cc(O)cc(O)c21` (stereo not drawn) [naringenin, 4H‐1‐Benzopyran‐4‐one, 2,3‐dihydro‐5,7‐dihydroxy‐2‐(4‐hydroxyphenyl)‐] the solubility ([1]; 80% ethanol, 25 °C, organic solvent or mixture) was roughly 60 mg/mL (≈ 220 mM), the Solubility in ethanol ([1]; 95% ethanol) was “Soluble” and the “Naringenin concentration (solubility)” value ([1]; Ethanol) was 10 % (w/w). For the same molecule, the “Naringenin concentration (solubility)” value ([1]; Ethanol, 80%) was 5 % (w/w), the “Naringenin concentration (solubility)” value ([1]; Propylene glycol) was 2.5 % (w/w) and the solubility ([1]; ethanol, 25 °C, organic solvent or mixture) was roughly 125 mg/mL (≈ 459 mM). The solubility ([1]; in water) was “Almost insoluble”, the Solubility in other ([1]; other solvents) was “Soluble in ether and benzene” and the solubility ([1]; propylene glycol, 25 °C, organic solvent or mixture) was roughly 25 mg/mL (≈ 91.8 mM). For the same molecule, the solubility ([1]; water, 25 °C) was 0.05 mg/mL (≈ 0.184 mM), the octanol/water partition coefficient [2] was 2.52 and the time remaining stable (Stability as powder) was roughly 2 years. The Result (Wistar rats [3]) was “Negative”, the “increase of solubility in water upon change of pH” value ([4]; 25°C, pH from 6.5 to 8.5, ref Lucas‐Abellán et al. (2019)) was ~ 20 fold and the “increase of solubility in water upon increase of temperature” value ([4]; from 25 to 35°C, ref Zhang et al. (2013), Lucas‐Abellán et al. (2019)) was 2 factor. For the same molecule, the “AUC0‐24h” value ([5]; 150 mg) was 67.61 ± 24.26 µM·h, the T max ([5]; 150 mg) was 2 h and the half-life in plasma ([5]; 150 mg) was 3 h. For the same molecule, the T max ([5]; 150 mg, listed as Nar‐A) was 3.2 ± 0.7 h, the “AUC0‐24h” value ([5]; 600 mg) was 199.05 ± 24.36 µM·h and the T max ([5]; 600 mg) was 2 h. For the same molecule, the half-life in plasma ([5]; 600 mg) was 2.65 h, the T max ([5]; 600 mg, listed as NAR‐A) was 2.4 ± 0.7 h and the “C max (plasma naringenin)” value ([6]; BOJ 150 mL, 6 mg (22 μmol)) was 0.0164 µg/mL. The “C max (plasma naringenin)” value ([6]; BOJ 300 mL, 12 mg (44 μmol)) was 0.034 µg/mL, the “C max for total naringenin” value ([7]; 30 mg/kg bw) was 0.0169 µg/mL and the “C max of unconjugated naringenin” value ([7]; 30 mg/kg bw) was 0.0029 µg/mL. The “time to C max for total naringenin (including the conjugates)” value (shortened to “time to C max for total naringenin”) ([7]; 30 mg/kg bw) was 0.5 h, the “C max for total naringenin” value ([7]; 90 mg/kg bw) was 0.028 µg/mL and the “C max of unconjugated naringenin” value ([7]; 90 mg/kg bw) was 0.0037 µg/mL. The “plasma half-life of total naringenin” value ([7]; 90 mg/kg bw) was 7.6 h, the “time to C max for total naringenin” value ([7]; 90 mg/kg bw) was 2 h and the “C max for total naringenin” value ([7]; 270 mg/kg bw) was 0.0438 µg/mL. The “C max of unconjugated naringenin” value ([7]; 270 mg/kg bw) was 0.0044 µg/mL, the “plasma half-life of total naringenin” value ([7]; 270 mg/kg bw) was 10.5 h and the “time to C max for total naringenin” value ([7]; 270 mg/kg bw) was 2 h. The “time to C max of unconjugated naringenin” value ([7]; 30, 90 or 270 mg/kg bw oral gavage) was no more than 15 min, the “naringenin excreted in bile” value ([7]; bile duct-cannulated rats) was 12% and the “naringenin excreted in urine” value [7] was 6.25%. For the same molecule, the “Results: microbial transformation products” value (Pig caecum) was “Naringenin was transformed to 3‐(4‐hydroxyphenyl)‐propionic acid and 3‐phenylpropionic acid”, the naringenin remaining (human faecal slurries; after 4 h of incubation) was 26 to 36 µmol and the naringenin remaining (human faecal slurries; after 6 h of incubation) was 13 to 28 µmol. For the same molecule, the naringenin remaining (human faecal slurries; after 24 h of incubation) was 3 to 8 µmol, the Recovery [8] was 83% and the “Results: bacterial metabolism” value [9] was “transformed to phenolic acids”. For the same molecule, the “Results: conversion by C. orbiscindens” value (Clostridium orbiscindens) was “converted 0.5 mM naringenin to 3‐(4‐hydroxyphenyl) propionic acid”, the Ki (simvastatin metabolism) was 5 to 30 µM and the Ki [10] was 23 µM. For the same molecule, the IC50 [11] was 122 µM, the IC50 [12] was 180 µM and the LD50 [13] was greater than 5000 mg/kg bw. For the same molecule, the LD50 (Wistar rats [14]) was greater than 5000 mg/kg bw, the “histopathological examination of the liver” value (Wistar rats [15]) was “slight inflammatory cell infiltration in the portal areas” and the “MN centromere-negative (FISH analysis)” value ([16]; 4‐h treatment with or without S9‐mix, naringenin 75, 200 and 250 μg/mL) was greater than 64%. The Result ([16]; 125, 150, 200 μg/mL (4 h + 24 h, +S9)) was “Positive FISH analysis indicates that naringenin induced micronuclei by a clastogenic mechanism”, the Result ([16]; 125, 150, 200, 250 μg/mL (4 h + 24 h, –S9)) was “Positive FISH analysis indicates that naringenin induced micronuclei by a clastogenic mechanism” and the MNBN frequency ([16]; 24 h + 24 h treatment) was “no statistically significant increase”.
